Reference: ChEMBL document CHEMBL1125199, “Comparison of azabicyclic esters and oxadiazoles as ligands for the muscarinic receptor” (J Med Chem, 1991)

Assays:
[1] = molecular target: T1, Muscarinic acetylcholine receptor (Rattus norvegicus) (UniProt P08482+P08483+P08485+P08911+P10980); test: Relative binding of QNB and OXO-M to muscarininc receptors (ratio of IC50); type: protein assay
Outline: (§1)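 Ratio of IC50 for [3H]QNB displacement to IC50 for [3H]OXO-M displacement in rat cerebral cortex membranes. [3H]QNB at 0.27 nM; [3H]OXO-M at 2 nM with 2 mM MgCl2. Both incubated at 37 °C for 30 min in 50 mM Tris pH 7.7.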

[2] = molecular target: Muscarinic acetylcholine receptor; test: The compound was tested in vitro for central muscarinic acetylcholine receptor affinity to displace [3H]quinuclidinyl benzilate from rat cerebral cortex; Value ranges from 16000-36000; type: tissue-based
[3] = molecular target: Muscarinic acetylcholine receptor; test: The compound was tested in vitro for central muscarinic acetylcholine receptor affinity to displace [3H]oxotremorine-M from rat cerebral cortex; Value ranges from 440-600; type: tissue-based
[4] = molecular target: Muscarinic acetylcholine receptor; test: The compound was tested in vitro for central muscarinic acetylcholine receptor affinity to displace [3H]quinuclidinyl benzilate from rat cerebral cortex; Value ranges from 3900-5800; type: tissue-based
[5] = molecular target: Muscarinic acetylcholine receptor; test: The compound was tested in vitro for central muscarinic acetylcholine receptor affinity to displace [3H]oxotremorine-M from rat cerebral cortex; Value ranges from 100-150; type: tissue-based
[6] = molecular target: Muscarinic acetylcholine receptor; test: The compound was tested in vitro for central muscarinic acetylcholine receptor affinity to displace [3H]oxotremorine-M from rat cerebral cortex; Value ranges from 78-200; type: tissue-based
[7] = molecular target: Muscarinic acetylcholine receptor; test: The compound was tested in vitro for central muscarinic acetylcholine receptor affinity to displace [3H]quinuclidinyl benzilate from rat cerebral cortex; Value ranges from 23000-38000; type: tissue-based
[8] = molecular target: T1, Muscarinic acetylcholine receptor (Rattus norvegicus); test: It is the ratio of IC50 (QNB) to that of IC50 (OXO-M); type: protein assay; outline: as §1
[9] = molecular target: Muscarinic acetylcholine receptor; test: The compound was tested in vitro for central muscarinic acetylcholine receptor affinity to displace [3H]oxotremorine-M from rat cerebral cortex; Value ranges from 36-85; type: tissue-based
[10] = molecular target: Muscarinic acetylcholine receptor; test: The compound was tested in vitro for central muscarinic acetylcholine receptor affinity to displace [3H]quinuclidinyl benzilate from rat cerebral cortex; Value ranges from 29000-33000; type: tissue-based
[11] = molecular target: Muscarinic acetylcholine receptor; test: The compound was tested in vitro for central muscarinic acetylcholine receptor affinity to displace [3H]quinuclidinyl benzilate from rat cerebral cortex; Value ranges from 60000-65000; type: tissue-based
[12] = molecular target: Muscarinic acetylcholine receptor; test: The compound was tested in vitro for central muscarinic acetylcholine receptor affinity to displace [3H]oxotremorine-M from rat cerebral cortex; Value ranges from 1000-1900; type: tissue-based
[13] = molecular target: Muscarinic acetylcholine receptor; test: The compound was tested in vitro for central muscarinic acetylcholine receptor affinity to displace [3H]quinuclidinyl benzilate from rat cerebral cortex; Value ranges from 8000-17000; type: tissue-based
[14] = molecular target: Muscarinic acetylcholine receptor; test: The compound was tested in vitro for central muscarinic acetylcholine receptor affinity to displace [3H]oxotremorine-M from rat cerebral cortex; Value ranges from 650-1900; type: tissue-based
[15] = molecular target: Muscarinic acetylcholine receptor; test: The compound was tested in vitro for central muscarinic acetylcholine receptor affinity to displace [3H]oxotremorine-M from rat cerebral cortex; Value ranges from 950-1000; type: tissue-based
[16] = molecular target: Muscarinic acetylcholine receptor; test: The compound was tested in vitro for central muscarinic acetylcholine receptor affinity to displace [3H]quinuclidinyl benzilate from rat cerebral cortex; Value ranges from 15000-25000; type: tissue-based
[17] = molecular target: Muscarinic acetylcholine receptor; test: The compound was tested in vitro for central muscarinic acetylcholine receptor affinity to displace [3H]oxotremorine-M from rat cerebral cortex; Value ranges from 93-190; type: tissue-based
[18] = molecular target: Muscarinic acetylcholine receptor; test: The compound was tested in vitro for central muscarinic acetylcholine receptor affinity to displace [3H]quinuclidinyl benzilate from rat cerebral cortex; Value ranges from 14000-38000; type: tissue-based
[19] = molecular target: Muscarinic acetylcholine receptor; test: The compound was tested in vitro for central muscarinic acetylcholine receptor affinity to displace [3H]oxotremorine-M from rat cerebral cortex; Value ranges from 200-340; type: tissue-based
[20] = molecular target: Muscarinic acetylcholine receptor; test: The compound was tested in vitro for central muscarinic acetylcholine receptor affinity to displace [3H]quinuclidinyl benzilate from rat cerebral cortex; Value ranges from 2800-6300; type: tissue-based
[21] = molecular target: Muscarinic acetylcholine receptor; test: The compound was tested in vitro for central muscarinic acetylcholine receptor affinity to displace [3H]quinuclidinyl benzilate from rat cerebral cortex; Value ranges from 2300-2600; type: tissue-based
[22] = molecular target: Muscarinic acetylcholine receptor; test: The compound was tested in vitro for central muscarinic acetylcholine receptor affinity to displace [3H]oxotremorine-M from rat cerebral cortex; Value ranges from 41-48; type: tissue-based
[23] = molecular target: Muscarinic acetylcholine receptor; test: The compound was tested for muscarinic acetylcholine receptor affinity to displace [3H]oxotremorine-M from rat cerebral cortex; Value ranges from 250-280; type: tissue-based
[24] = molecular target: Muscarinic acetylcholine receptor; test: The compound was tested in vitro for central muscarinic acetylcholine receptor affinity to displace [3H]quinuclidinyl benzilate from rat cerebral cortex; Value ranges from 1300-2300; type: tissue-based

COC(=O)C1CN2CCC1CC2 (stereo not drawn)
Ratio [1]: 49
IC50 [2]: 25 µM
IC50 [3]: 0.52 µM

COC(=O)[C@@H]1C[C@H]2CCCN(C2)C1
Ratio [1]: 37
IC50 [4]: 4.8 µM
IC50 [5]: 0.13 µM

Cc1nnc([C@@H]2CN3CC[C@@H]2C3)o1
IC50 [6]: 0.12 µM
IC50 [7]: 29 µM
Ratio [8]: 240

COC(=O)C12CCN(CC1)C2
IC50 [9]: 0.048 µM
Ratio [8]: 650
IC50 [10]: 31 µM

COC(=O)[C@@H]1C[N@@]2CCC[C@@H]1C2
Ratio [8]: 46
IC50 [11]: 62 µM
IC50 [12]: 1.4 µM

Cc1nc(C2CN3CCC2CC3)no1 (stereo not drawn)
IC50 [13]: 12 µM
IC50 [14]: 1.1 µM
Ratio [8]: 10

Cc1nnc(C2CN3CCC2CC3)o1 (stereo not drawn)
IC50 [15]: 0.98 µM
Ratio [8]: 20
IC50 [16]: 19 µM

Cc1noc(C23CCN(CC2)C3)n1
Ratio [1]: 170
IC50 [17]: 0.13 µM
IC50 [18]: 23 µM

Cc1nc(C23CCCN(CC2)C3)no1 (stereo not drawn)
IC50 [19]: 0.26 µM
IC50 [20]: 4.2 µM
Ratio [8]: 16

Cc1noc([C@@H]2CN3CCC[C@@H]2C3)n1
Ratio [1]: 55
IC50 [21]: 2.4 µM
IC50 [22]: 0.044 µM

Cc1noc([C@@H]2C[C@H]3CCCN(C3)C2)n1
Ratio [1]: 7
IC50 [23]: 0.26 µM
IC50 [24]: 1.73 µM
